Measured values reported in the EternaBench riboswitch data.

Test system: MS2 coat protein
Assay: apparent Kd, MS2 coat protein; higher = weaker binding; RNA-MaP array
Procedure, shortened: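 Designed RNAs were transcribed in place on an Illumina sequencing chip from sequenced DNA templates. At room temperature and with or without input ligand, they were incubated with fluorescently labeled MS2 coat protein from 1.5 nM to 3 μM, for 0.8–1.5 h at the lowest and 10–20 min at the highest concentrations. Apparent Kd is the median of the binding-curve fits made per cluster, with designs measured on fewer than 10 clusters excluded.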

[1] = designed as: ON switch for flavin mononucleotide, no ligand
[2] = ligand present: flavin mononucleotide, designed as: ON switch for flavin mononucleotide
[3] = ligand present: flavin mononucleotide, designed as: OFF switch for flavin mononucleotide
[4] = designed as: OFF switch for flavin mononucleotide, no ligand
[5] = designed as: ON switch for theophylline, no ligand
[6] = ligand present: theophylline, designed as: ON switch for theophylline
[7] = designed as: ON switch for tryptophan, no ligand
[8] = ligand present: tryptophan, designed as: ON switch for tryptophan
[9] = designed as: OFF switch for tryptophan, no ligand
[10] = ligand present: tryptophan, designed as: OFF switch for tryptophan

Row | Sequence | apparent Kd [1] | apparent Kd [2] | apparent Kd [3] | also measured
1 | ACCAUCACAUGAGGAUCACCCAUGUAAAUAACUACAUAGACGGAGGAUAUCACAAUAACAGCGAAAGAGAAGGCCGGUGUAAAA | 11.5 nM | 8.1 nM |  | 
2 | CUCAAGUAAGGAUAUAUUCACGCUCGUAAUUAGUGUCGCGCAUAGAAGGUACAUGAGGAUCACCCAUGUCAUGU |  |  | 18.4 nM | 
3 | GAGCGACUAUGAGAUUGGACAUGAGGAUCACCCAUGUGAGACAGAAGGGCCUUGGCGCCCGUGAGGCAGGAUAUGUACCAAGCA | 27.4 nM | 19.6 nM |  | 
4 | AUAAUCAAAGGAUAUGGCUAAGCACACAUGAGGAUCACCCAUGUGAUCGUUCGUACAGUUCCAGAAGGUUGGUCCA |  |  | 13.3 nM | apparent Kd [4]: 15 nM
5 | CUAGUGUGAGGAUAUGAGUCAACCUUUUAGUUCUAAGGAGAUCAGAAGGCACAUGAGGAUCACCCAUGUCAGAA |  |  | 84 nM | apparent Kd [4]: 33.4 nM
6 | UACAUACAUGAGGAUCACCCAUGUUGCGAUACCAGCGAAAGAGACCGCCCUUGGCAGCGCUCAUUUAGUUCCAUUCUUGAUCGAA |  |  |  | apparent Kd [5]: 14.3 nM; apparent Kd [6]: 25.1 nM
7 | UAUGGACAUGAGGAUCACCCAUGUGGUAGAUGCUUAGGAUAUUAGACAGGAUACAUGUACUAAGAAGGAAGAUGGU | 266 nM | 102 nM |  | 
8 | CGUUAAGAAUCGGCCGCCACUCCAUACGUGUGAAUCGCGGAUCGACAUGAGGAUCACCCAUGUCGGAGGACCGGGAUCCUCUUUC |  |  |  | apparent Kd [7]: 35 nM; apparent Kd [8]: 23.3 nM
9 | CUGUUACAUGAGGAUCACCCAUGUGAGCGGUUGCUAGGAUAUCGCCAUUGGUGGUUCGGACGAGAAGGAGCUAAAA | 150 nM | 67.2 nM |  | 
10 | AAGCGUUCAGGAUAUACAUGAGGAUCACCCAUGUAAUGGAUGCUGCAUUACCGGGCGAGUAGAAGGGAAACGUC |  |  | 6.24 nM | apparent Kd [4]: 6.09 nM
11 | CAUCCACCUGAAGCCUCCCAAUUCCUCGAUACCAGAGGAUUAAGACUCCCUUGGCAGCGAGCUACAUGAGGAUCACCCAUGUGCC |  |  |  | apparent Kd (designed as: OFF switch for theophylline, no ligand): 19.1 nM; apparent Kd (ligand present: theophylline, designed as: OFF switch for theophylline): 23.9 nM
12 | UAAGUGCUCACAUGAGGAUCACCCAUGUAUUUACUUAUGAGGAGAAGGAUCAAGGAGCAGCGGUGAUAGGAUAUCCUAAUAGAA | 33 nM | 23.6 nM |  | 
13 | UUAAAGGCACCUCAUGGGACUAUAAACCCGCGAGGACCGGUACGGCCGCCACUCGAAUAUCAACAUGAGGAUCACCCAUGUGGUU |  |  |  | apparent Kd [9]: 21.8 nM; apparent Kd [10]: 48.5 nM
14 | AUCAUCAGUUCGGCCGCCACUGUUUGGCACAGUUGUAUCGUACAUGAGGAUCACCCAUGUCACCACAGGACCGGGAACGCCGUCG |  |  |  | apparent Kd [9]: 16.1 nM; apparent Kd [10]: 17.3 nM
15 | ACAUGAGGAUCACCCAUGUUUUAUUCGAACUGGAAAUGACGUCAGGAUAUCACAAAUAGCAGCAAUGAGAAGGGACUAUAUAUG | 11.6 nM | 8.79 nM |  | 
16 | UCCUCGUUAGGAUAUGCCCACAUACACAGUUGUGAACUCUGGCAGAAGGAACAUGAGGAUCACCCAUGUAUAUA |  |  | 230 nM | apparent Kd [4]: 89.3 nM
17 | UAUCUAACGAAGGAUACCAGUACAUGAGAGUACAUGAGGAUCACCCAUGUUAGAUACGGGUACCCUUGGCAGCCUCACCUACACC |  |  |  | apparent Kd [5]: 56.8 nM; apparent Kd [6]: 63.3 nM
18 | UCGCUAUUGUCGGCCGCCACUACUGCAGGGAAACAAAUAUAACCACAUGAGGAUCACCCAUGUCUUAGGACCGGGACACCCAUCU |  |  |  | apparent Kd [7]: 98.3 nM; apparent Kd [8]: 80.7 nM
19 | ACAACAAAACAGAAGGCCUUAAAUUACAUGAGGAUCACCCAUGUUACACUAUACAAACAGAACAAGGAGGAUAUGUAAGACUGA | 19.9 nM | 8.65 nM |  | 
20 | GUAUUGUAAGGAUAUAGUAGGCCAGUACGAAGGCUUGAGCACUAGAAGGUACAUGAGGAUCACCCAUGUGGUGG |  |  | 146 nM | apparent Kd [4]: 401 nM
